# Reference: ChEMBL document CHEMBL4393654, “Discovery and Early Clinical Development of an Inhibitor of 5-Lipoxygenase Activating Protein (AZD5718) for Treatment of Coronary Artery Disease” (J Med Chem, 2019)
# Columns and labels:
# [1] = Cardiotoxicity in anesthetized Beagle dog assessed as effect on cardiac contractility administered for 2 days as 45 mins iv infusion followed by compound washout and subsequent adrenaline dosing for 2 days as 10 mins iv infusion; format: toxicity, organism-based, Canis lupus familiaris; conditions: in vivo
# [2] = target: T1, A-type potassium channel modulatory protein KCNIP2 (Homo sapiens, UniProt Q9NS61); experiment: Inhibition of human KChip2.2 by Ion-work electrophysiology assay
# T1 sequence (Q9NS61 whole entry): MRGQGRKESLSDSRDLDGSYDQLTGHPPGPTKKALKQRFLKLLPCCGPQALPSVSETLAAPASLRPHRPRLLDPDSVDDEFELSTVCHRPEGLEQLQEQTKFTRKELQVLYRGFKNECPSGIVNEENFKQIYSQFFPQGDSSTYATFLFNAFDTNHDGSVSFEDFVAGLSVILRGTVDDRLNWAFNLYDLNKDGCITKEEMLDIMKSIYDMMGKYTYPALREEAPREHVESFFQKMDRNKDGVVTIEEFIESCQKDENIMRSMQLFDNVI
# [3] = target: Potassium voltage-gated channel subfamily E member 1 (Homo sapiens, UniProt P15382); experiment: Inhibition of human KCNE1 by Ion-work electrophysiology assay
# [4] = target: Voltage-gated inwardly rectifying potassium channel KCNH2 (Homo sapiens, UniProt Q12809); experiment: Inhibition of human ERG by Ion-work assay
# Voltage-gated inwardly rectifying potassium channel KCNH2, sequence (Q12809 whole entry, the tested form may be a part): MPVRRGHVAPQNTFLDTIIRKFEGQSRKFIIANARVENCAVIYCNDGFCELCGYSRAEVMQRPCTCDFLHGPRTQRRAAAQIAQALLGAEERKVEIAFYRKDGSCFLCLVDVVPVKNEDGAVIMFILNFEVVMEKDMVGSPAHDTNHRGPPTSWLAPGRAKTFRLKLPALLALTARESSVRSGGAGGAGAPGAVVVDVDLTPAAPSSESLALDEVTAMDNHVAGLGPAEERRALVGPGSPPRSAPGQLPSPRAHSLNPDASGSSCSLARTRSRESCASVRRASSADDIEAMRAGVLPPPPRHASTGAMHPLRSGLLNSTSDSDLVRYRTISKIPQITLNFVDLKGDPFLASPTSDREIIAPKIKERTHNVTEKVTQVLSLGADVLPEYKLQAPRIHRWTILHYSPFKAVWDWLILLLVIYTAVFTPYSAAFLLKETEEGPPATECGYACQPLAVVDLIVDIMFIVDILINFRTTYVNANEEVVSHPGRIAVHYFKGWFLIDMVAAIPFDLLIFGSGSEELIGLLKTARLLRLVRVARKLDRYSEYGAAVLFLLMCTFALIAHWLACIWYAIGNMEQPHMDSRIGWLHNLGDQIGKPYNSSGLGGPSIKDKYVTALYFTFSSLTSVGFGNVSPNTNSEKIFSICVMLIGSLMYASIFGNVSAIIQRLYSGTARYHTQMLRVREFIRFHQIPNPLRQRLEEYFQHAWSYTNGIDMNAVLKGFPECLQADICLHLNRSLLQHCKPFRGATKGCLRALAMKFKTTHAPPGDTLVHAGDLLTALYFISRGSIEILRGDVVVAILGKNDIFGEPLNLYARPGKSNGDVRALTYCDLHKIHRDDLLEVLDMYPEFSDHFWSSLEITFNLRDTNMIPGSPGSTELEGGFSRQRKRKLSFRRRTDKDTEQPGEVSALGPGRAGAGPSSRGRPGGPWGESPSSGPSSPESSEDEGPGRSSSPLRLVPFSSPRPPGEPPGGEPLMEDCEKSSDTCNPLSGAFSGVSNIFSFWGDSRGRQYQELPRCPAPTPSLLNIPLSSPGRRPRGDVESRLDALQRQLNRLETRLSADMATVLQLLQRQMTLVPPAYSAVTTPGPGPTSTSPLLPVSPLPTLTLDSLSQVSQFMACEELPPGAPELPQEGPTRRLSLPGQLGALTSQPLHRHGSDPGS
# [5] = Cardiotoxicity in anesthetized Beagle dog assessed as effect on heart rate administered for 2 days as 45 mins iv infusion followed by compound washout and subsequent adrenaline dosing for 2 days as 10 mins iv infusion; format: toxicity, organism-based, Canis lupus familiaris; conditions: in vivo
# [6] = Intrinsic clearance in human hepatocytes assessed per million cells at 1 uM measured after 2 to 60 mins by LC-MS/MS analysis; format: ADME, cell-based, Hepatocyte; conditions: read-out: CLH
# [7] = target: T2, A-type voltage-gated potassium channel KCND3 (Homo sapiens, UniProt Q9UK17); experiment: Inhibition of human Kv4.3 by Ion-work electrophysiology assay
# T2 sequence (Q9UK17 whole entry): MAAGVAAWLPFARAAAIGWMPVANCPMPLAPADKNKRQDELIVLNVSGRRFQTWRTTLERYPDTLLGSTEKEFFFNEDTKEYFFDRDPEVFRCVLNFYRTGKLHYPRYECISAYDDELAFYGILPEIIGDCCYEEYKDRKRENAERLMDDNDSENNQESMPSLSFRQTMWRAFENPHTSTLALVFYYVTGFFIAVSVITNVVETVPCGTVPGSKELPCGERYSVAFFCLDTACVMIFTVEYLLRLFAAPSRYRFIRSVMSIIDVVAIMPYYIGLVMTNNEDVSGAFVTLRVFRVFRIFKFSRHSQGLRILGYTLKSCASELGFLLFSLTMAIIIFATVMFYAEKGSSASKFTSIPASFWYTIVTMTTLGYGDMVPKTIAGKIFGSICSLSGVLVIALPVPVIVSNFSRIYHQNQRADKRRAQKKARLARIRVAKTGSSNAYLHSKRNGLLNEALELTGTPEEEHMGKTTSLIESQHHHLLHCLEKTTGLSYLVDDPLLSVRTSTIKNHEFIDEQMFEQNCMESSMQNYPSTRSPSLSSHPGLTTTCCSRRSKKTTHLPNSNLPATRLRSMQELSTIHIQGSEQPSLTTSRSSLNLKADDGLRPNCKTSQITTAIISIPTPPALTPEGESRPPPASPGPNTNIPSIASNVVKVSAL
# [8] = Inhibition of phospholipidosis in rat H42EC3 cells assessed as reduction in NBD-PE accumulation by SYTOX orange staining-based high content imaging analysis; format: cell-based
# [9] = Passive apparent permeability across apical to basolateral side in human Caco2 cells at pH 6.5; format: ADME, cell-based; conditions: Caco-2, pH 6.5
# Outline: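 Passive permeability across Caco-2 monolayers, measured in the A to B direction at pH 6.5.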
# [10] = Volume of distribution at steady state in rat at 1 umol/kg, iv; format: ADME; conditions: in vivo, read-out: Vdss
# [11] = target: Cytochrome P450 2D6 (Homo sapiens, UniProt P10635); experiment: Inhibition of recombinant human CYP2D6 expressed in Escherichia coli using MAMC as substrate by fluorescence assay; format: ADME
# Cytochrome P450 2D6, sequence (P10635 whole entry): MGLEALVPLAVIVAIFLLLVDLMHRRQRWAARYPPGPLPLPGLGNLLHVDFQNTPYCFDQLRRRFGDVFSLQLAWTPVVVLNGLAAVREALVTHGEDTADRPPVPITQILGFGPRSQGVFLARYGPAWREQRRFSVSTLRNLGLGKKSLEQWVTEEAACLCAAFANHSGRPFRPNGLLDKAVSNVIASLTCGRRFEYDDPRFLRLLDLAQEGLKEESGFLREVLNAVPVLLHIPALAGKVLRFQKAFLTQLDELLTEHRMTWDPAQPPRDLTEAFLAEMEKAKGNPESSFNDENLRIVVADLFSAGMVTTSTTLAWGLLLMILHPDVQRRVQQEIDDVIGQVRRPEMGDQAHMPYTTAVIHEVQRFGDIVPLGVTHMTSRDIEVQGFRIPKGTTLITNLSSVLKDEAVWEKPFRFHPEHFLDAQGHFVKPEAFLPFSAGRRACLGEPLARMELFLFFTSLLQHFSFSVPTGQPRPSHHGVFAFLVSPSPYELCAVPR
# [12] = Protein binding in human plasma assessed as unbound fraction by equilibrium dialysis method; format: ADME, cell-free
# [13] = target: Solute carrier organic anion transporter family member 1B1 (Homo sapiens, UniProt Q9Y6L6); experiment: […] at recombinant human OATP1B1 expressed in HEK293 cells assessed as reduction in pivastatin uptake; format: ADME, cell-based
# [14] = Octanol-phosphate buffer partition co-efficient, log D of the compound at pH 7.4 after 2 hrs by LC-MS/MS-based shake flask method; format: physicochemical
# Outline: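 Distribution between octanol and water at pH 7.4.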
# [15] = Intrinsic clearance in rat hepatocytes assessed per million cells at 1 uM measured after 2 to 60 mins by LC-MS/MS analysis; format: ADME, cell-based, Hepatocyte; conditions: read-out: CLH
# Outline: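 Rat hepatocyte incubation of the compound; intrinsic clearance measured after incubation.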
# [16] = Oral bioavailability in Beagle dog at 2 umol/kg; format: ADME, organism-based, Canis lupus familiaris; conditions: in vivo
# [17] = target: Cytochrome P450 3A4 (Homo sapiens, UniProt P08684); experiment: Inhibition of recombinant human CYP3A4 expressed in Escherichia coli using BFC as substrate by fluorescence assay; format: ADME
# Cytochrome P450 3A4, sequence (P08684 whole entry): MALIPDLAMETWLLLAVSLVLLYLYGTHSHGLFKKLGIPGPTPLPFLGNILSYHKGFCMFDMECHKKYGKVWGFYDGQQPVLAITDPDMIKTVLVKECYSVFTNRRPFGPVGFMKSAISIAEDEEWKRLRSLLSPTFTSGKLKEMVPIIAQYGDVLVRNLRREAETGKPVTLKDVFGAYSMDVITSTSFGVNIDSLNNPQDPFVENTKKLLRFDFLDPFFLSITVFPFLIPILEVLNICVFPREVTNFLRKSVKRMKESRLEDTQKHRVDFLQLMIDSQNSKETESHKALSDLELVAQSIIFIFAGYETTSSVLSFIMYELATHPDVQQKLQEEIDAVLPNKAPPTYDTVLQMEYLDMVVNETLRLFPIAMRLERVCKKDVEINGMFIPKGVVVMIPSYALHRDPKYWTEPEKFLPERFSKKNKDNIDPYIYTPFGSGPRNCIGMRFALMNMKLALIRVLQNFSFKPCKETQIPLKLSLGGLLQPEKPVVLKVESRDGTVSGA
# [18] = Half life in rat at 1 umol/kg, iv; format: ADME; conditions: in vivo
# [19] = Aqueous solubility of the compound in pH 7.4 phosphate buffer measured after 24 hrs by LC-MS/MS-based shake flask method; format: physicochemical
# [20] = target: Sodium channel protein type 5 subunit alpha (Homo sapiens, UniProt Q14524); experiment: Inhibition of human NaV1.5 by Ion-work electrophysiology assay
# Sodium channel protein type 5 subunit alpha, sequence (Q14524 whole entry): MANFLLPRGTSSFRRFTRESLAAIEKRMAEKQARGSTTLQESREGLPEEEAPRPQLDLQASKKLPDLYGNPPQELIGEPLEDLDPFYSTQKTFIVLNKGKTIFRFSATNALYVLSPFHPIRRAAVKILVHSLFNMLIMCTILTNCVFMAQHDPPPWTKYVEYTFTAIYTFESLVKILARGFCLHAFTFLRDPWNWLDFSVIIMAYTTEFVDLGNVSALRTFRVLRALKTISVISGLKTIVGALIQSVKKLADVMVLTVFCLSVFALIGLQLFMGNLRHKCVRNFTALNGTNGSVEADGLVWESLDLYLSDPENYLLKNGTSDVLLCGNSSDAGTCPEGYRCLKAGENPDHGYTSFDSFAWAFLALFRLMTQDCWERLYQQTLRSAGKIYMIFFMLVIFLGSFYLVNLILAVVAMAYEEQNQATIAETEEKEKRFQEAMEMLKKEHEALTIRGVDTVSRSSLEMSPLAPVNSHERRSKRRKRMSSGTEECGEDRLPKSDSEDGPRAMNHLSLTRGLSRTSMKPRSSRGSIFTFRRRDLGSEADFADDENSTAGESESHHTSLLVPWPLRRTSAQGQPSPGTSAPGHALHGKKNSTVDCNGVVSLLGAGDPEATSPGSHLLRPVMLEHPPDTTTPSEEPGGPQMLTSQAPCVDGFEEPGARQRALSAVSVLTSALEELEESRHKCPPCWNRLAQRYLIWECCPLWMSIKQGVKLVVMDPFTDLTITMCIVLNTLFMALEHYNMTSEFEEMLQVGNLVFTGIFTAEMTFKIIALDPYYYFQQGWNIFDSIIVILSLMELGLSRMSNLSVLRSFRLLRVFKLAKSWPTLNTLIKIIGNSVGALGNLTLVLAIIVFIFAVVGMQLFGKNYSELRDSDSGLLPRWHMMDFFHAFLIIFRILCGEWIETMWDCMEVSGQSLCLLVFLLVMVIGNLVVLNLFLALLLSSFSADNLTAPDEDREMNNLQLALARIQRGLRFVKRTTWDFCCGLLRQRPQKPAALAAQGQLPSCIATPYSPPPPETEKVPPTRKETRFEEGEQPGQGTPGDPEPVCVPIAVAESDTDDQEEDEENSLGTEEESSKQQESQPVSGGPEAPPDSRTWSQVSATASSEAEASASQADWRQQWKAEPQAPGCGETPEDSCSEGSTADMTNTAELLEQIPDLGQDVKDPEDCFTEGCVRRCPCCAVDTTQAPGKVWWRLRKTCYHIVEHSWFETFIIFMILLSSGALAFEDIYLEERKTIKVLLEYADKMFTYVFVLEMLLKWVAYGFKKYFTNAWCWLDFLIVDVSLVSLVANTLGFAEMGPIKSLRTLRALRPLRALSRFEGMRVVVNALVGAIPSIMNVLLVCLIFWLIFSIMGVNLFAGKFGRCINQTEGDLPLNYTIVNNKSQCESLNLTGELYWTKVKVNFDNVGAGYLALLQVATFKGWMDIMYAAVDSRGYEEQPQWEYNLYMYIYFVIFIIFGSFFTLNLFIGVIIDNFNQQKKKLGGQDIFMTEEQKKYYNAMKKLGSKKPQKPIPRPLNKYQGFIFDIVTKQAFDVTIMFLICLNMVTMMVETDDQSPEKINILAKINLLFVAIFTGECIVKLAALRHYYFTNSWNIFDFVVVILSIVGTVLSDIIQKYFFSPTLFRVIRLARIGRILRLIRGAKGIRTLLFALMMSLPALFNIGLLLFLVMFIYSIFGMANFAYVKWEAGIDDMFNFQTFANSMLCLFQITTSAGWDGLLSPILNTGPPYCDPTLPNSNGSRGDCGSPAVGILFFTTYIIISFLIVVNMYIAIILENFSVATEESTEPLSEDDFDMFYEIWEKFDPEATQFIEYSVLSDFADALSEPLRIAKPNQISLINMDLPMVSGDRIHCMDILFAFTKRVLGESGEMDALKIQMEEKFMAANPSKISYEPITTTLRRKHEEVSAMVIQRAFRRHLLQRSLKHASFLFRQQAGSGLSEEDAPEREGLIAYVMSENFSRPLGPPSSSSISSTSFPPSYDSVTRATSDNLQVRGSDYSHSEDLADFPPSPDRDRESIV
# [21] = target: Cytochrome P450 2C19 (Homo sapiens, UniProt P33261); experiment: Inhibition of recombinant human CYP2C19 expressed in Escherichia coli using CEC as substrate by fluorescence assay; format: ADME
# Cytochrome P450 2C19, sequence (P33261 whole entry): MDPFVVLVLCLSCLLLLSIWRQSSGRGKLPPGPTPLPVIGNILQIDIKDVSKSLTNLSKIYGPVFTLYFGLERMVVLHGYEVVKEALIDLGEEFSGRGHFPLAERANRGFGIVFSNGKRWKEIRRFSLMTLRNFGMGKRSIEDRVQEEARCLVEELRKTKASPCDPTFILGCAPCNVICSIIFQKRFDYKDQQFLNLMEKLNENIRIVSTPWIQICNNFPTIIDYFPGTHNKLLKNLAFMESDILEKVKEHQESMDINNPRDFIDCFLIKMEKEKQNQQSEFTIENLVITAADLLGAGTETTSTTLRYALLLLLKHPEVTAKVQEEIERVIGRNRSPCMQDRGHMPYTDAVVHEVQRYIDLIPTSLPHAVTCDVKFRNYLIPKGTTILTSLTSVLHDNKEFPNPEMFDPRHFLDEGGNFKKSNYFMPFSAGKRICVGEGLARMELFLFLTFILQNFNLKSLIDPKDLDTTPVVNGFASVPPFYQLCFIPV
# [22] = Mutagenicity in Salmonella typhimurium TA98 in absence of rat S9 fraction by Ames test; format: toxicity; conditions: salmonella enterica subsp. enterica serovar typhimurium
# Outline: (§1)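 Ames bacterial mutagenicity test in S. typhimurium TA98 and TA100. Run with and without metabolic activation by rat S9 fraction.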
# [23] = Mutagenicity in Salmonella typhimurium TA100 in presence of rat S9 fraction by Ames test; format: toxicity, subcellular; conditions: salmonella enterica subsp. enterica serovar typhimurium; outline: as §1
# [24] = target: Cytochrome P450 2C9 (Homo sapiens, UniProt P11712); experiment: Inhibition of recombinant human CYP2C9 expressed in Escherichia coli using 7MFC as substrate by fluorescence assay; format: ADME
# [25] = Protein binding in Sprague-Dawley rat plasma assessed as unbound fraction by equilibrium dialysis method; format: ADME, cell-free
# [26] = target: Potassium/sodium hyperpolarization-activated cyclic nucleotide-gated channel 4 (Homo sapiens, UniProt Q9Y3Q4); experiment: Inhibition of human HCN4 by Ion-work electrophysiology assay
# [27] = target: Voltage-dependent T-type calcium channel subunit alpha-1H (Homo sapiens, UniProt O95180); experiment: Inhibition of human Cav3.2 by Ion-work electrophysiology assay
# [28] = Toxicity in conscious telemetered Beagle dog assessed as vomiting; set-up: species or system Canis lupus familiaris; conditions: in vivo
# [29] = Volume of distribution at steady state in Beagle dog at 2 umol/kg, iv; format: ADME, Canis lupus familiaris; conditions: in vivo, read-out: Vdss
# [30] = Clearance in Beagle dog at 2 umol/kg, iv; format: ADME, Canis lupus familiaris; conditions: in vivo
# [31] = Half life in Beagle dog at 2 umol/kg, iv; format: ADME, Canis lupus familiaris; conditions: in vivo
# [32] = target: Potassium voltage-gated channel subfamily A member 5 (Homo sapiens, UniProt P22460); experiment: Inhibition of human Kv1.5 by Ion-work electrophysiology assay
SMILES,Activity [1],IC50 [2] [µM],IC50 [3] [µM],IC50 [4] [µM],Activity [5],hepatocyte CLint at 1 µM [6] [µL/min/1e6 cells],IC50 [7] [µM],inhibition (INH) [8],Papp A→B [9] [×10⁻⁶ cm/s],IC50 [11] [µM],fraction unbound [12],logD at 2 h [14],hepatocyte CLint at 1 µM [15] [µL/min/1e6 cells],IC50 [17] [µM],solubility thermodynamic at 24 h [19] [µM],IC50 [20] [µM],IC50 [21] [µM],Activity [22],Activity [23],IC50 [24] [µM],other results
Cc1cc(-c2ccc(C(=O)[C@@H]3CCCC[C@H]3C(=O)Nc3cnn(C)c3C(=O)NOC(C)(C)C)cc2)[nH]n1,Toxic,> 33,> 33,> 33,Toxic,6,> 33,Non-Toxic,14.7,> 20,0.006,3.3,19.5,> 20,208,> 33,> 20,Non-Toxic,Non-Toxic,> 20,Vd [10]: 0.18 L/kg; IC50 [13]: 1.4 µM; bioavailability [16]: 65%; half-life [18]: 4.7 h; fraction unbound [25]: < 0.0004
Cc1cc(-c2ccc(C(=O)[C@@H]3CCCC[C@H]3C(=O)Nc3cnn4c3C(=O)NCC4)cc2)[nH]n1,Non-Toxic,> 33,> 33,> 33,Non-Toxic,4.2,> 33,Non-Toxic,3.7,> 20,0.053,2.9,13.8,> 20,104,> 33,> 20,Non-Toxic,Non-Toxic,> 20,IC50 [26]: > 32 µM; IC50 [27]: > 32 µM; Activity [28]: Non-Toxic; Vd [29]: 1.1 L/kg; Vd [10]: 1.1 L/kg; clearance [30]: 7.6 mL/min/kg; bioavailability [16]: 65%; half-life [31]: 2.1 h; half-life [18]: 0.45 h; fraction unbound [25]: 0.024; IC50 [32]: > 32 µM
Cc1cc(-c2ccc(C(=O)[C@@H]3CCCC[C@H]3C(=O)Nc3cnn(C)c3S(N)(=O)=O)cc2)[nH]n1,Non-Toxic,> 33,> 33,> 33,Non-Toxic,4.9,> 33,Non-Toxic,9,> 20,0.031,3.4,9.7,> 20,79.7,> 33,> 20,Non-Toxic,Non-Toxic,> 20,IC50 [26]: > 32 µM; IC50 [27]: > 32 µM; Activity [28]: Toxic; Vd [29]: 1.3 L/kg; IC50 [13]: 2.5 µM; clearance [30]: 2.5 mL/min/kg; half-life [31]: 6.8 h; fraction unbound [25]: 0.014; IC50 [32]: > 32 µM
